DENV2 CPE – inhibitors of DENV2 cytopathic effect | actives 1.7% (n = 350,000) | CPE inhibition, % at 9.99 µM | AID 651640 | DENV2-infected cells, cytopathic effect rescue, plate reader; in the data active = CPE inhibition above about 20%, passing the limit was not always enough; inconclusive = no clear call, values can overlap the other calls; tested in BHK-21 cells
SIRT5 block – inhibitors of human sirtuin-5 desuccinylase; Purified SirT5, succinyl-peptide AMC, trypsin-coupled fluorescence; inhibition, % at 15 µM; actives 1.1% (n = 330,000); AID 652115; in the data active = inhibition above about 15%; inconclusive = no clear call, values can overlap the other calls
Target sequence (Q9NXA8 whole entry, looked up): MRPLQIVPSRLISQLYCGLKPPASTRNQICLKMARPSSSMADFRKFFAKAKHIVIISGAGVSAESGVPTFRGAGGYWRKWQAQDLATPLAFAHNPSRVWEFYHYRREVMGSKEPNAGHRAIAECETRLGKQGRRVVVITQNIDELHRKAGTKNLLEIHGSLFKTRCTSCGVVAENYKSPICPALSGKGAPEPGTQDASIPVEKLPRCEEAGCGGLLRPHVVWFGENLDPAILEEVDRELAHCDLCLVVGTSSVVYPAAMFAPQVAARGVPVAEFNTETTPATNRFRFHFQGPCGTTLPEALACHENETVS
E-sel inducer – E-selectin induction on HUVECs; activation, % at 7.58 µM; actives 0.37% (n = 260,000); HUVEC E-selectin immunofluorescence imaging; normalized: neutral wells 0, TNF-alpha wells 100; P16581;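 active = mean E-selectin-positive cell signal at least 10% of the positive control, reached in at least 60% of replicates, without over 20% cell loss; inconclusive = no rule given, readout overlaps actives, possibly toxicity-flagged; inactive = the rest, including those meeting only one limit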
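material = human umbilical vein endothelial cells (HUVEC), E-selectin induction | quantity = 3,000 cells/well | medium = EGM-2 growth medium on 0.1% gelatin-coated wells | technique = immunofluorescence imaging | read-out basis = % PE-positive cells | control set = TNF-alpha positive control, DMSO neutral control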
Of the large screens only hits and unclear results are named; the others gave an inactive call; ! = not confirmed by another sample. Sampled rows, rich in hits. Any-hit rate of the full collection: about 2.9%.

COc1ccccc1NC(=O)N(C)C[C@@H]1Oc2cc(Br)ccc2S(=O)(=O)N([C@@H](C)CO)C[C@@H]1C	none
Cc1ccc(-n2cc(CN3CCN(c4ccccn4)CC3)c(-c3ccc(F)cc3)n2)cc1	none
CCOC(=O)c1[nH]c2ccccc2c1NC(=O)c1ccc(S(=O)(=O)N(C)C)cc1	none
Cc1ccc(C)c(NS(=O)(=O)c2cc(C(=O)NCc3ccncc3)ccc2C)c1	DENV2 CPE 98
CCC(=O)N1C[C@H](C)[C@@H](OC)CN(C)C(=O)c2ccc(NC(=O)c3cnccn3)cc2OC[C@@H]1C	none (no result: SIRT5 block)
Cc1cccc(CN(C)C[C@H]2OCc3cnnn3CCCC(=O)N([C@@H](C)CO)C[C@H]2C)c1	none (no result: DENV2 CPE, SIRT5 block)
O=C(Nc1cc([N+](=O)[O-])ccc1O)c1ccc2c(c1)C(=O)N(Cc1ccco1)C2=O	DENV2 CPE 25.5
CN(C)CCn1cnc2c1c(=O)n(C)c(=O)n2C	none
COc1cc(CC(=O)NNC(=O)c2cccs2)cc(OC)c1OC	none
COc1ccc(S(=O)(=O)N(C)C[C@H]2OCCCC[C@H](C)Oc3ccc(NC(=O)NC4CCCCC4)cc3C(=O)N([C@H](C)CO)C[C@@H]2C)cc1	none (no result: E-sel inducer)
COc1ccc(CNC(=O)CCNC(=O)N2CC(=O)Nc3ccccc32)cc1	none
CCOC(=O)c1cc(S(=O)(=O)N2CCC(C)CC2)cn1C	none (no result: E-sel inducer)
COc1ccccc1C(=O)Nc1ccc2ccccc2c1	none (no result: E-sel inducer)
C[C@@H]1CN([C@H](C)CO)C(=O)c2cc(NC(=O)CCCN(C)C)ccc2O[C@@H](C)CCCCO[C@H]1CN(C)S(=O)(=O)c1cn(C)cn1	none
COc1ccc(CN(C)C[C@@H]2Oc3ccc(NS(C)(=O)=O)cc3C(=O)N([C@@H](C)CO)C[C@H]2C)cc1	none
O=C(O)CCCNc1ccc(S(=O)(=O)N2CCCCC2)cc1	none
C[C@@H]1CN([C@@H](C)CO)C(=O)c2cccc(NC(=O)Nc3ccccc3)c2O[C@H]1CN(C)C(=O)Nc1ccc(C(F)(F)F)cc1	none
Cn1c(N=Nc2ccccc2)nc2ccccc21	none (no result: E-sel inducer)
COc1ccc(-n2c(O)c(/C=C3\C=Nc4ccccc43)c(=O)[nH]c2=O)cc1	SIRT5 block 38.7
C[C@H]1CN([C@@H](C)CO)C(=O)Cc2cc(NC(=O)Nc3ccc4c(c3)OCO4)ccc2O[C@@H]1CN(C)C(=O)Nc1ccc2c(c1)OCO2	none
Cc1ccc(CNC(=O)C2CCCN(S(=O)(=O)N3CC(C)CC(C)C3)C2)cc1 (stereo not drawn)	SIRT5 block 19.8 (no result: E-sel inducer)
Cn1cc([C@]2(O)C(=O)Nc3ccccc32)c2ccccc21	DENV2 CPE 31
O=C(Nc1cccc(Cl)c1)c1ccccc1	DENV2 CPE 28 (no result: SIRT5 block)
CC(=O)Nc1ccc(S(=O)(=O)/N=C2/NC(=O)/C(=C\c3ccco3)S2)cc1	SIRT5 block 15 (no result: E-sel inducer)
O=C(NCC(F)(F)F)[C@@H]1[C@@H](CO)[C@@H]2Cn3c(cccc3=O)[C@@H]2N1Cc1cccc(F)c1	DENV2 CPE inconclusive, SIRT5 block 16.4
Cc1cc(=O)[nH]c(SCC(=O)Nc2nonc2C)n1	none
Oc1ccc(Nc2ncnc3scc(-c4ccccc4)c23)cc1	none (no result: E-sel inducer)
O=S1(=O)CCOCCCN1Cc1ccc(Cl)cc1	DENV2 CPE inconclusive (no result: SIRT5 block)
Cc1ccc(-c2ccc3c(c2)O[C@@H](CN(C)Cc2ccc(C(=O)O)cc2)[C@H](C)CN([C@H](C)CO)S3(=O)=O)cc1	none
C[C@H](CO)N1C[C@H](C)[C@H](CN(C)C(=O)Nc2ccccc2F)Oc2ncc(C#CCN(C)C)cc2C1=O	DENV2 CPE 72.3 (no result: SIRT5 block)
COc1ccc(NC2=NCCCCC2)cc1	none (no result: E-sel inducer)
CCC(=O)Nc1ccc2c(c1)C(=O)N(C)[C@H]1CC[C@@H](CC(=O)N[C@@H](C)c3ccccc3)O[C@@H]1CO2	DENV2 CPE inconclusive
COc1cccc(CN2CCNC(=O)C2CC(=O)NC2Cc3ccccc3C2)c1 (stereo not drawn)	none (no result: E-sel inducer)
Cc1ccc(S(=O)(=O)N(C)C[C@H]2OCc3ccccc3-c3c(n(C)c4ccccc34)C(=O)N([C@H](C)CO)C[C@H]2C)cc1	SIRT5 block 20
COc1ccccc1N=CC=C1OC(C)(C)C(C)(C)O1	none
Cc1ccccc1-c1cc(C(=O)NCc2cccs2)nn1CC1CC(c2cccc([N+](=O)[O-])c2)=NO1 (stereo not drawn)	none (no result: SIRT5 block)
C[C@@H]1CCCCO[C@H](CN(C)C(=O)Nc2ccccc2)[C@@H](C)CN([C@@H](C)CO)C(=O)c2cc(N(C)C)ccc2O1	none (no result: E-sel inducer)
Cc1ccc(S(=O)(=O)N(C)C[C@H]2OCCCC[C@@H](C)Oc3ccc(NC(=O)NC(C)C)cc3C(=O)N([C@H](C)CO)C[C@@H]2C)cc1	DENV2 CPE 72
CCOC(=O)/C(=C\C=C\N1CCOCC1)C(C)=O	SIRT5 block 16 (no result: E-sel inducer)
O=C(C[C@H]1C[C@H]2c3cc(NC(=O)C4CCC4)ccc3O[C@H]2[C@H](CO)O1)NCCN1CCCCC1	SIRT5 block 34.7
O=C(NCCNc1ccc([N+](=O)[O-])cc1C(F)(F)F)c1ccccc1	none (no result: E-sel inducer)
C[C@@H]1CN([C@@H](C)CO)C(=O)Cc2cc(NC(=O)CCN3CCOCC3)ccc2O[C@H]1CN(C)S(=O)(=O)c1cn(C)cn1	none
Cc1noc(C)c1NC(=O)N(C)C[C@@H]1Oc2ccc(NC(=O)NC3CCCCC3)cc2C(=O)N([C@@H](C)CO)C[C@@H]1C	DENV2 CPE 34.3
CCOc1ccc(CN2CCN(C(=O)c3cccc(F)c3)CC2)cc1	SIRT5 block 19.3 (no result: E-sel inducer)
C=CCNC(=O)N1c2ccccc2Sc2ccccc21	none
Cc1ccc(C)c(NC2CCCCC2NS(=O)(=O)c2ccccc2)c1 (stereo not drawn)	none (no result: E-sel inducer)
Cc1cc(C(=O)N2CCC2(C)C(=O)NS(=O)(=O)c2ccc(Cl)cc2)nn1C (stereo not drawn)	none (no result: SIRT5 block)
C[C@@H]1CN([C@H](C)CO)C(=O)c2cc(NC(=O)CCC(F)(F)F)ccc2O[C@H]1CN(C)Cc1ccncc1	none
Cn1c(=O)n(C)c2cc(NS(=O)(=O)c3ccc(Cl)s3)ccc21	SIRT5 block 18
CC(C)(O)C#Cc1ccc([C@H]2[C@H]3CN(C(=O)c4ccc(F)cc4)CCCCN3[C@H]2CO)cc1	none
O=C(O)C[C@@H]1C[C@@H]2c3cc(NC(=O)CC4CC4)ccc3O[C@@H]2[C@H](CO)O1	DENV2 CPE 30.0
C[C@H]1CCCCO[C@H](CN(C)Cc2ccc(C(=O)O)cc2)[C@@H](C)CN([C@@H](C)CO)C(=O)c2cc(NC(=O)c3ccncc3)ccc2O1	none

Assay outcomes: PubChem BioAssay, Broad Institute
